Most compounds without a hit are left out; they make up all but 3% or so of the library.
JMJD2C inh: human JMJD2C demethylase inhibition; Q9H3R0; GST-JMJD2C(1-420) H3K9me3 demethylation, DELFIA europium; inhibition, % at 2.35 µM; actives 0.069% (n = 330,000); AID 2099;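 active = more than half of a compound's replicate wells show inhibition beyond 50%, single wells judged on their own value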;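 note: signal counts dimethyl H3K9 product captured on neutravidin plate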
NPR2 activator: GC-B (human) receptor activation. HEK293-GC-B cells, CNP EC30, cGMP TR-FRET; 0% at EC30 CNP, 100% saturating CNP. activation, % at 10 µM. P20594. actives 0.11% (n = 370,000);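 active = activation at 10 µM reaching about 35% in either raw or pattern-adjusted values, limit read from the data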
Target sequence (P20594 whole entry, looked up): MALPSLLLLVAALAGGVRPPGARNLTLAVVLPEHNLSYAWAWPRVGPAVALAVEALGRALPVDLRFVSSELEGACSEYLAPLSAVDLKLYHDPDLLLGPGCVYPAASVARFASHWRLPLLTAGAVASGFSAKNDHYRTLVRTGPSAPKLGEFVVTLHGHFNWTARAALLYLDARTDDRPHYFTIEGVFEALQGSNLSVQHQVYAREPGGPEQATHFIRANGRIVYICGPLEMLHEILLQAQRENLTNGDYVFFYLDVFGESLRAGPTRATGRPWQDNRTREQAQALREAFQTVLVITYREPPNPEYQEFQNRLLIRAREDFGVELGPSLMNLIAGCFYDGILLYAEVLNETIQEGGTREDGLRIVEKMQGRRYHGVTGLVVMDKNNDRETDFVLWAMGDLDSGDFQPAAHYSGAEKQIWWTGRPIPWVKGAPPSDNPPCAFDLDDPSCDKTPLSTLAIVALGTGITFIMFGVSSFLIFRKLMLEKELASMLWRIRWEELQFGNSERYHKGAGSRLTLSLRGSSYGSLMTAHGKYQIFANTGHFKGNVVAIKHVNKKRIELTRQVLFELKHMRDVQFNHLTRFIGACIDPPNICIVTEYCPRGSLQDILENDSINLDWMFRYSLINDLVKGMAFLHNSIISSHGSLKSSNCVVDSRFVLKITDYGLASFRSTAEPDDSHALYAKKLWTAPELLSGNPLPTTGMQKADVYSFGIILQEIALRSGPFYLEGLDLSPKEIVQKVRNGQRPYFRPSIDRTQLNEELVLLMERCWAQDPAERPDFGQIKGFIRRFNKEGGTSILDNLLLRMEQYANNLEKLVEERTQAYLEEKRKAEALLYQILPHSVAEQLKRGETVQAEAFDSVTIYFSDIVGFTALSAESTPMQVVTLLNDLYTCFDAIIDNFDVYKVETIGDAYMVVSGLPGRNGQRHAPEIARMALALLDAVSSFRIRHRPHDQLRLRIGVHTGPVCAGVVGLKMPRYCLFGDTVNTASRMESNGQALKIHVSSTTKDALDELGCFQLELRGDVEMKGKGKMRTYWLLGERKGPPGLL
GRIN3A LBD mod: modulates the human NR3A ligand-binding domain. actives 2.5% (n = 340,000). Tm shift relative to glycine control, % at 25 µM. NR3A LBD differential scanning fluorimetry, Tm shift; 0% = protein alone, 100% = glycine-bound protein;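 active = melting temperature shift of at least 10% of the positive control shift, at one fixed dose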
Lipid droplet: hepatic lipid droplet formation modulation | AML12 mouse hepatocytes, oleate lipid droplets, BODIPY imaging | inhibition, % at 6.5 µM | actives 0.4% (n = 240,000);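 active = lipid droplet intensity inhibited by at least 50%, with more than 500 cells counted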
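Assay system: AML12 hepatocytes (mouse) / Also added: 100 µM oleic acid challenge / Times: overnight treatment with compound plus oleate / Detection: high-content imaging of BODIPY-stained droplets and DAPI nuclei / Evaluation: % inhibition of lipid droplet signal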
GC-A act: GC-A (human) enzyme activation; P16066; activation, % at 10 µM; actives 0.14% (n = 370,000); HEK293 GC-A cells, cGMP TR-FRET, EC30 ANP; 0% at EC30 ANP, 100% saturating ANP; in the data active = activation above about 40%
aDG glyco up: alpha-DG glycosylation activation; actives 0.22% (n = 360,000); AID 624168; Pro5-aDG cells, alpha-DG glycosylation AlphaScreen (IIH6); 0% Pro5, 100% B10-LARGE cell signal; activation, % at 10 µM;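 active = activation of at least 8% versus controls, or a plate z-score of at least 8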;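 note: Pro5 are CHO cells carrying HIG-tagged alpha-DG that lacks glycosylation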
aDG glyco conf: confirmation of alpha dystroglycan glycosylation activators. shares compounds with aDG glyco up. Pro5-aDG cells, alpha-DG glycosylation, IIH6 AlphaLISA; scaled to LARGE-overexpressing B10 cells as 100%. activation, % at 10 µM (by protocol). actives 17% (n = 600). AID 651671;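 active = activation of at least 7% in one or more replicates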;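 note: cells exposed to compound for two days before detection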
Large screens that a line does not name were inactive (follow-up assays come after a bar, where shown).

O=C(Cc1cccs1)N/N=C\c1ccc([N+](=O)[O-])s1	aDG glyco up 12.7 | aDG glyco conf 3.9
N#CCC(=O)Nc1ccc(C(=O)OCC(=O)N=c2sccn2Cc2ccccc2Cl)cc1	aDG glyco up 5.4 (no result: Lipid droplet) | aDG glyco conf inactive
CCNC(=O)Nc1cc(S(=O)(=O)Nc2ccc(OC)cc2)ccc1N1CCOCC1	aDG glyco up 4.9 (no result: NPR2 activator, Lipid droplet, GC-A act) | aDG glyco conf inactive
NC(=S)NN=C(c1ccc(F)cc1)C1CC1	none (no result: JMJD2C inh, Lipid droplet)
CCn1c(C)nc2cc(S(=O)(=O)C(F)(F)C(F)C(F)(F)F)ccc21 (stereo unspecified)	aDG glyco up 4.4 (no result: Lipid droplet) | aDG glyco conf inactive
CCOC(=O)N(C)C[C@@H]1OCc2cn(nn2)CCCC(=O)N([C@H](C)CO)C[C@H]1C	none (no result: JMJD2C inh, GRIN3A LBD mod, Lipid droplet, aDG glyco up)
Clc1ccc([C@H]2OC[C@@]3(CNC4CCCCC4)CS[C@H](c4ccc(Cl)cc4)N23)cc1	none (no result: JMJD2C inh, GRIN3A LBD mod, Lipid droplet, aDG glyco up)
CCCCCCCCCCOC(=O)Cn1c(COc2ccccc2)[n+](C)c2ccccc21	none
Cc1ccc(-c2noc(CCC(=O)N3CCN(c4cc(C)ccc4C)CC3)n2)cc1	none (no result: JMJD2C inh, Lipid droplet)
O=C1c2ccccc2C(Nc2ccc(S(=O)(=O)N3CCOCC3)cc2)N1c1cccnc1 (stereo unspecified)	aDG glyco up 10.2 (no result: Lipid droplet) | aDG glyco conf inactive
O=C(CNC(=O)c1ccccc1Cl)N/N=C/c1ccc([N+](=O)[O-])s1	aDG glyco up 11.8 | aDG glyco conf 6.5
O=C(N/N=C/c1ccccc1F)C(=O)N1CCCCCC1	none
COC(=O)c1cccc(NC(=O)CN2C(=O)c3ccccc3C2=O)c1	aDG glyco up 1.3 | aDG glyco conf inactive
COc1ccc(NC(=O)O/N=C/c2ccc(N(C)C)cc2)cc1	none
Cc1cccn2c(=O)c3cc(C(=O)NCCN4CCOCC4)c(=N)n(Cc4ccc(F)cc4)c3nc12	none
CCOC(=O)C1(C)CCCCCN1C(=O)c1csnn1 (stereo unspecified)	none (no result: JMJD2C inh, GRIN3A LBD mod, Lipid droplet)
CCc1nc(CN2CCCC(C(=O)c3ccc4c5c(cccc35)CC4)C2)c(C)[nH]1 (stereo unspecified)	aDG glyco up 7.3 | aDG glyco conf inactive
Brc1ccc(CNc2ccc3ncccc3c2)cc1	aDG glyco up 2.8 | aDG glyco conf inactive
O=C(C(=O)N1CCC(CNS(=O)(=O)c2ccccc2)CC1)c1cc2ccccc2o1	none (no result: JMJD2C inh, GRIN3A LBD mod, Lipid droplet, aDG glyco up)
NC(CCc1ccccc1)c1csc(Nc2ccc(C(=O)c3ccccc3)cc2)n1 (stereo unspecified)	aDG glyco up 8.0 (no result: JMJD2C inh, GRIN3A LBD mod, Lipid droplet) | aDG glyco conf inactive
Cc1nc(CCNC(=O)Cc2ccc(Cl)cc2)cs1	aDG glyco up 8.7 | aDG glyco conf inactive
CCOC(=O)N1CCC(N2C(=O)c3ccc(C(=O)Nc4ccc(F)cc4F)cc3C2=O)CC1	aDG glyco up 8.8 | aDG glyco conf inactive
CCOC(=O)c1cnc(-n2nc(C)cc2C)nc1Nc1ccc(C)cc1	aDG glyco up 6.5 | aDG glyco conf inactive
COC(=O)[C@H](Cc1ccccc1)N1Cc2ccccc2Oc2cc(Br)ccc2S1(=O)=O	none (no result: JMJD2C inh, GRIN3A LBD mod, Lipid droplet, aDG glyco up)
CN[C@H]1C[C@H]2c3cc(-c4ccc5c(c4)OCO5)ccc3CCN2C[C@H]1[C@H](C)O	none (no result: JMJD2C inh, GRIN3A LBD mod, Lipid droplet, aDG glyco up)
COc1ccc(S(=O)(=O)Nc2nc3ccccc3nc2Nc2ccc3c(c2)OCO3)cc1	none (no result: NPR2 activator, GRIN3A LBD mod, GC-A act, aDG glyco up)
O=C(Nc1ccc(N2CCCCC2)c(S(=O)(=O)Nc2ccccc2Cl)c1)c1cccnc1	none (no result: Lipid droplet)
CCOC(=O)N1CCN(C/C(Cl)=C/c2ccccc2)CC1	none
COc1ccc(NC(=O)C2Cc3ccccc3O/C2=N\O)cc1 (stereo unspecified)	aDG glyco up 5.9 (no result: Lipid droplet) | aDG glyco conf inactive
CCCCCNCC(=O)Nc1cccc(C(=O)Nc2cccc(C(F)(F)F)c2)c1	aDG glyco up 15.8 | aDG glyco conf 10.1
CCC(c1nnnn1Cc1cccs1)N1CCN(c2nc3ccccc3s2)CC1 (stereo unspecified)	aDG glyco up 11.7 (no result: Lipid droplet) | aDG glyco conf 3.4
CC1(C(=O)Nc2ccc3ccccc3c2)CCC(=O)N1CCOc1ccccc1 (stereo unspecified)	none (no result: JMJD2C inh, GRIN3A LBD mod, Lipid droplet)
O=C1C(Cl)=C(NCCCO)C(=O)c2ccccc21	aDG glyco up 8.7 | aDG glyco conf 3.2
Cc1cc(C)c(S(=O)(=O)O)c(C)n1	aDG glyco up 6.9 (no result: Lipid droplet) | aDG glyco conf inactive
COC(=O)[C@]12C[C@H](CC(=O)NCc3cccs3)C(=O)N(CCc3ccc(OC)c(OC)c3)C1=C[C@H](C1CCCC1)O[C@@H]2C	none (no result: JMJD2C inh, GRIN3A LBD mod, Lipid droplet, aDG glyco up)
CCc1ccc(S(=O)(=O)NCc2ccc(C(=O)NCCN(Cc3ccccc3)C(C)C)cc2)cc1	aDG glyco up 4.5 (no result: JMJD2C inh, GRIN3A LBD mod, Lipid droplet) | aDG glyco conf inactive
COc1ccc(NC(=O)C2Cc3cccc(OC)c3O/C2=N\O)cc1 (stereo unspecified)	none (no result: Lipid droplet)
Cc1cc(OC(C)C(=O)NCCN2CCOCC2)c2c(C)cc(=O)oc2c1 (stereo unspecified)	aDG glyco up 8.3 | aDG glyco conf inactive
CCOCCCNC1=C(Cl)C(=O)c2ccccc2C1=O	none
CC(C)COC(=O)N(C)C[C@@H]1OCc2cnnn2CCCC(=O)N([C@H](C)CO)C[C@@H]1C	aDG glyco up 7.2 (no result: JMJD2C inh, GRIN3A LBD mod, Lipid droplet) | aDG glyco conf inactive
O=C(CSc1ccc(Cl)cc1)N/N=C/c1ccc([N+](=O)[O-])o1	aDG glyco up 3.2 | aDG glyco conf inactive
Cc1ccc(C=NNc2ccc([N+](=O)[O-])cn2)cc1	none (no result: JMJD2C inh, Lipid droplet)
Cc1ccc(NC(=O)O/N=C/c2ccc(Br)cc2)cc1	none
CCc1cc(=O)oc2cc(C)cc(OC(C)C(=O)NCCCN3CCOCC3)c12 (stereo unspecified)	none
CC(C)(C)c1ccc(-n2ncc3c2CCCC3NC(=O)C2(C(N)=O)CC2)cc1 (stereo unspecified)	aDG glyco up 9.6 | aDG glyco conf inactive
COc1ccc([C@H]2[C@H](C(=O)OC(C)(C)C)N3N=Cc4ccccc4C3C23C(=O)c2ccccc2C3=O)c(OC)c1 (stereo partly specified)	none
COc1ccc(Cl)cc1C(=O)NNC(=O)c1cccc([N+](=O)[O-])c1	aDG glyco up 3.3 | aDG glyco conf inactive
COc1cc(OC)cc(C(=O)Nc2cccc(N3CCCC3)c2)c1	aDG glyco up 3.7 | aDG glyco conf inactive
Cc1ccc(F)cc1CNC(=O)c1cc(COc2ccc3ncccc3c2)on1	aDG glyco up 8.7 | aDG glyco conf inactive
